From PubChem BioAssay
Rows were chosen to be rich in hits. Some 3.7% of all compounds tested hit in one or more screens of this group.
Kir21 inh: blocks the mouse Kir2.1 inward-rectifier potassium channel; B-score at 10 µM; AID 1672; hit rate 0.85% among 310,000; HEK293-Kir2.1, FluxOR thallium flux fluorescence; hits give low values;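 active = fluorescence ratio B-score at or below minus 3 SD of library scores, with starting-brightness B-score within 2 SD, cut at about -4.2 in these data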;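 note: channel flux triggered by added potassium and thallium sulfate stimulus; B-score of peak minus minimum fluorescence over baseline after thallium stimulus; more negative B-score means stronger Kir2.1 block with less thallium influx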
KCNK3 inh: human KCNK3 channel inhibition, primary screen; CHO-KCNK3 thallium flux, FluxOR fluorescence; hits give low values; B-score at 10 µM; hit rate 0.84% among 340,000; AID 602410;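 active = B-score under library mean minus 4 SD, starting fluorescence ratio at most library mean plus 5 SD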;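 note: more negative B-score means stronger inhibition of thallium flux through KCNK3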
KCNK9 inh: inhibitors of human KCNK9 two-pore domain potassium channel; HEK293 KCNK9, FluxOR thallium flux fluorescence; hits give low values; B-score at 10 µM; hit rate 1.2% among 310,000; Q9NPC2; AID 488922;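 active = ratio B-score over 3 SD below the library mean, with starting fluorescence within 5 SD of its mean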;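 note: negative B-score means less thallium flux so channel inhibition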
KCNQ1 block: human KCNQ1 channel inhibition; CHO-K1 KCNQ1, FluxOR thallium flux fluorescence; hits give high values; B-score at 10 µM; P51787; hit rate 1.3% among 310,000;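 active = compounds whose thallium flux B-score, printed positive for inhibition, exceeds three library SD while starting fluorescence stays within three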;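 note: channel opened by potassium depolarization with thallium stimulus after 20 min compound exposure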
Target sequence (P51787 whole entry, looked up): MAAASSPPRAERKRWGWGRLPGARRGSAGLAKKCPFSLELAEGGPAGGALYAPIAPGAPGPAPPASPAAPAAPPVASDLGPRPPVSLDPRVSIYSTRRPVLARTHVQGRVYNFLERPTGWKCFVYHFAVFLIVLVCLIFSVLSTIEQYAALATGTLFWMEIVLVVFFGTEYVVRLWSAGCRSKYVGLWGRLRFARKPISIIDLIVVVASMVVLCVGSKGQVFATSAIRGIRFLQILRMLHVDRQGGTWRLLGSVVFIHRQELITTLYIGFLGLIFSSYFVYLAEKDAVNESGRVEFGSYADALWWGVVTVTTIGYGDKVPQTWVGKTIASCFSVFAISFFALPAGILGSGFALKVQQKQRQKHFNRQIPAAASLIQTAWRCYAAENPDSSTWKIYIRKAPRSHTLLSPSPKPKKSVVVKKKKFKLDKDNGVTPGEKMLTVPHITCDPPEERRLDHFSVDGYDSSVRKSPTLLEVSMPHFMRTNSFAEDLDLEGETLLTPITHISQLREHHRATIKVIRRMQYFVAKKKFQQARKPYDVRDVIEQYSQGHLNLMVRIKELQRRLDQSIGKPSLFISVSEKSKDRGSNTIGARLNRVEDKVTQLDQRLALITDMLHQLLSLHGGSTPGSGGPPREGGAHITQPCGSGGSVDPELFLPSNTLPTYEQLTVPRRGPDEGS
KCNQ1 act: human KCNQ1 channel potentiation or activation; P51787; CHO-K1 KCNQ1, thallium flux FluxOR fluorescence; hits give high values; B-score at 10 µM; hit rate 0.35% among 310,000; AID 2648;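 active = fluorescence ratio B-score, a plate-corrected score, at least three library SD, with initial intensity B-score within 5 SD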
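System: CHO-K1 cells stably expressing KCNQ1 / Medium: assay buffer for compound exposure, DMSO matched across wells / Reagent: thallium- and potassium-containing depolarizing buffer / Compound: one concentration, matched DMSO / Incubation: 20 min compound pretreatment at room temperature / Measured by: kinetic FluxOR fluorescence, 10 s baseline plus 110 s post-stimulus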
hERG protect: shields human hERG channel from block by proarrhythmic agents | Q12809 | hit rate 0.51% among 310,000 | AID 1511 | CHO-hERG, FluxOR thallium flux, dofetilide IC70 present | activation (rescue from dofetilide block), less the hit threshold, % at 10 µM;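 active = activation above the mean of controls blocked by dofetilide plus 5 SD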;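 note: thallium influx through hERG after potassium depolarization seen as dye fluorescence rise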
KCNK9 block conf: confirmation of human KCNK9 potassium channel inhibitors; shares compounds with KCNK9 inh; HEK293 KCNK9 cells, FluxOR thallium flux fluorescence; inhibition, % at 10 µM; hit rate 43% among 4,900; AID 492992;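 active = thallium signal inhibited by more than 5 SD of the compound-free buffer control wells, on both duplicate plates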;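 note: 0% = assay buffer control wells without compound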
Kir21 sel: mouse Kir2.1 off-target activity of KCNK9 modulators | inhibition, % at 10 µM | hit rate 4% among 4,900 | shares compounds with KCNK9 inh | AID 492993 | Kir2.1 cells, FluxOR thallium flux fluorescence;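 active = thallium signal drop more than 5 SD beyond the mean of the no-compound control wells, seen in both duplicate plates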;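 note: signal is fluorescence rise after thallium addition divided by baseline fluorescence; plate controls were assay buffer only for no effect and full block by chlorpromazine control for full effect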
KCNK9 uninduced: second check of KCNK9 modulator effects in non-induced HEK293 cells | shares compounds with KCNK9 inh | FluxOR thallium flux | inhibition, % at 10 µM | hit rate 40% among 4,900 | AID 492997;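 active = thallium signal drop beyond 5 SD of the untreated control mean, on both duplicate plates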;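 note: plate controls were buffer only IC0 wells for no effect and SID17386958 at its maximal inhibitory level for full effect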
An asterisk follows results filed as active; i = inactive; . = not tested or not shown.

SMILES	Kir21 inh	KCNK3 inh	KCNK9 inh	KCNQ1 block	KCNQ1 act	hERG protect	KCNK9 block conf	Kir21 sel	KCNK9 uninduced
COc1ccccc1CN(C)C(=O)CSCC(=O)Nc1ccccc1F	.	i	.	.	.	.	.	.	.
Cc1cccc(OCCCn2c(=O)sc3ccccc32)c1	0.04	i	i	i	i	-12	.	.	.
COc1cccc(N2CCN(C(=O)c3cc(-c4ccccc4)nc4c3cnn4C(C)C)CC2)c1	.	i	.	.	.	.	.	.	.
CCCCn1c(SCC(=O)N(CC)C2CCS(=O)(=O)C2)nc2cc(S(N)(=O)=O)ccc21 (stereo not drawn)	0.18	i	i	i	i	-13	.	.	.
CCc1nc2ccccc2n1CC(=O)OCC(=O)N(CC(C)C)c1c(N)n(Cc2ccccc2)c(=O)[nH]c1=O	-0.91	i	i	i	i	-7	.	.	.
CCN(CC(=O)NCc1ccc(Cl)cc1)C(=O)CSCC(=O)Nc1ccc(OC)cc1	-1.1	i	i	i	i	-16	.	.	.
CC(CCC(=O)O)C1CC[C@@]2(C)C3C(=O)CC4C(C)(C)C(O)CC[C@]4(C)C3C(=O)C[C@]12C (stereo partly drawn)	0.84	i	i	i	i	-7	.	.	.
COc1cccc(CN2CCN(Cc3cccc(Br)c3)CC2)c1OC	-0.69	i	i	i	i	-8	i	i	i
Cc1cccc(C(=O)Nc2sc(-c3ccccc3)cc2C(=O)O)c1	-1.2	i	i	i	i	-22	i	i	i
COc1ccccc1NC(=O)CN(c1ccc(C23CC4CC(CC(C4)C2)C3)cc1)S(C)(=O)=O	0.36	i	i	i	i	-11	i	i	i
O=[N+]([O-])c1cccc(OCCN2CCC(Cc3ccccc3)CC2)c1	-1.2	i	i	7*	i	-16	i	i	i
COc1ccc(/C=C2/SC(=S)N(NS(=O)(=O)c3ccc(C)cc3)C2=O)cc1	1.2	i	i	i	12*	-10	i	i	i
CCc1nc2c(s1)CCc1onc(-c3ccc(Cl)cc3)c1-2	-0.72	i	-13*	i	i	-10	70%*	i	38%*
Cn1c(-c2ccc(F)cc2)cnc1NCc1ccc(C#N)cc1	-0.71	i	i	i	i	-13	.	.	.
CC(C)(C)c1ccc(OCCC(=O)Nc2cccc(S(=O)(=O)NC3=NCCCCC3)c2)cc1	.	i	.	.	.	.	.	.	.
COc1cccc(-c2csc(NC3OC(=O)c4c3ccc(OC)c4OC)n2)c1 (stereo not drawn)	-1.6	i	i	i	i	-11	.	.	.
CC1(C)C=Cc2c(c3c(c4c(=O)c(-c5ccc(O)cc5)coc24)OC(C)(C)CC3)O1	-0.4	i	-10*	i	i	-7	50%*	i	26%*
CC1Cc2ccccc2N1C(=O)/C=C/c1cccc(F)c1 (stereo not drawn)	1.3	i	i	i	i	-19	i	i	i
O=C(NCc1ccccc1)C1(c2ccccc2)CCN(S(=O)(=O)c2ccccc2)CC1	0.59	i	i	i	i	-3	i	i	i
CCC(c1nnnn1CCc1ccccc1)N(Cc1ccco1)Cc1cc2cccc(C)c2[nH]c1=O (stereo not drawn)	-1.7	i	-10*	7*	i	-12	33%*	i	30%*
Cc1sc(NC(=O)c2ccco2)c(CN2CCN(c3ccccn3)CC2)c1C	-0.81	-9.8*	-12*	i	i	-16	48%*	i	30%*
CCSc1nc2c(sc3ccccc32)c(=O)n1C(C)C	-0.64	i	-11*	i	13*	6.1*	46%*	i	i
S=C(c1cccs1)N1CCN(c2ccccc2)CC1	.	i	.	.	.	.	.	.	.
CC(C)CC(C(=O)Nc1cccc(O)c1)N1C(=O)c2ccccc2C1=O (stereo not drawn)	1.5	i	i	i	i	-2	.	.	.
CCn1nc(C(=O)OCC(=O)c2ccc(F)cc2)c2ccccc2c1=O	0.38	i	i	i	i	-2	.	.	.
SMILES	Kir21 inh	KCNK3 inh	KCNK9 inh	KCNQ1 block	KCNQ1 act	hERG protect	KCNK9 block conf	Kir21 sel	KCNK9 uninduced
Cc1ccc(-c2csc3ncnc(SCc4ccc(C(=O)O)cc4)c23)cc1	3	i	i	i	33*	15*	i	i	i
CN(C)S(=O)(=O)c1cccc(NC(=S)Nc2ccc(Cl)cc2Cl)c1	-2.5	i	i	i	i	-11	.	.	.
COCCN(Cc1nc(C(c2ccccc2)c2ccccc2)no1)C(C)C	0	i	-8.7*	i	i	-4	i	i	i
COC(=O)/C(=C\Nc1cccc(Cl)c1C)c1ncc(C(F)(F)F)cc1Cl	-1	i	i	i	i	-11	.	.	.
Cc1cc(O)ccc1N/C=C(\C#N)c1nc2ccccc2o1	1.3	i	i	i	i	-3	.	.	.
O=C1C(Cl)=C(NC2CCCCC2)C(=O)N1Cc1ccccc1	-0.45	i	i	i	i	-8	i	i	i
O=C(O)CCCn1cc(NC(=O)c2sc3ccccc3c2Cl)cn1	1.3	i	i	i	i	-5	.	.	.
Cc1ccc2c(c1)N(C(=O)CCC(=O)NCc1cccc(Br)c1)CC(C)O2 (stereo not drawn)	-0.02	i	i	i	i	-15	i	i	i
Cc1ccc(CN2CCN(/N=C\C=C\c3ccccc3)CC2)cc1	-0.89	i	i	i	i	-12	i	i	i
C=C(C)Cn1c(C)cc(C)c(S(=O)(=O)c2cccc(C)c2)c1=O	-1	i	-8.4*	i	i	-14	54%*	44%*	44%*
CCNCC(=O)N1c2ccccc2CCc2ccc(NC(=O)OC(C)C)cc21	2.6	i	-13*	i	i	-9	66%*	i	i
CCOC(=O)[C@@H]1[C@H]2COc3ccc(Br)cc3[C@@H]2N2C(=O)N(c3ccccc3)C(=O)[C@@]12C	-0.3	i	-9*	i	i	-3	52%*	i	30%*
O=C(N[C@@H]1C[C@H]2CC[C@@H]1C2)c1ccco1	2	i	i	i	i	-7	.	.	.
